Active and inactive are the calls of the source. The calls are words filed in the database; no cut-off is given here.
Legend:
Rattus norvegicus [1] = test: Dose required to reduce serum cholesterol by 50% relative to OVX controls was determined (in vivo); format: functional
In short: (§1)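 OVX Sprague–Dawley rats (75 days old), 5–6 per group, dosed once daily by oral gavage for 4 consecutive days, starting 14 days after ovariectomy. Vehicle was 20% β-hydroxycyclodextrin at 1 mL/kg, or 1.5% carboxymethylcellulose in some cases. Rats were fasted after the last dose and bled by cardiac puncture next morning.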

Rattus norvegicus [2] = test: Percent decrease in serum cholesterol relative to OVX control at 0.1 mg/kg in rat was determined (in vivo); format: functional; in short: as §1
Rattus norvegicus [3] = test: Percent decrease in serum cholesterol relative to OVX control at 1 mg/kg in rat; format: functional; in short: as §1
Rattus norvegicus [4] = test: Percent decrease in serum cholesterol relative to OVX control at 10 mg/kg in rat was determined (in vivo); format: functional; in short: as §1
Rattus norvegicus [5] = test: Minimum effective dose at which significant increase in uterine eosinophil peroxidase (EPO) activity in rat was determined (in vivo); format: functional; settings: read-out: MED
Rattus norvegicus [6] = test: Minimum effective dose at which significant increase in uterine weight/body weight in rat was determined (in vivo); format: functional; settings: read-out: MED
In short: (§2)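 In 75-day OVX Sprague–Dawley rats dosed orally for 4 days, beginning 2 weeks post-ovariectomy with 5–6 rats per group, whole uteri were weighed the morning after fasting. MED is the lowest dose giving a significant (p≤0.05) rise in uterine weight/body weight, expressed as % increase over OVX controls ±SE.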

Rattus norvegicus [7] = test: Eosinophil peroxidase activity expressed as Vmax was determined in rat (in vivo) Eosinophil peroxidase activity expressed as Vmax was determined in rat (in vivo); format: functional; set-up: unit not given here
Rattus norvegicus [8] = test: Minimum effective dose at which significant increase in uterine weight/body weight in rat was determined (in vivo); expressed as % increase relative to ovariectomized (OVX) controls; format: functional; in short: as §2
Estrogen receptor [9] = molecular target: T1, Estrogen receptor (Homo sapiens, UniProt Q92731+P03372); settings: mcf7
MCF7 = test: Inhibition of MCF-7 cell proliferation stimulated by 10e-[…] M 17-beta-estradiol; Not active at the doses tested; format: functional, cell-based, Homo sapiens
Rattus norvegicus [10] = test: Eosinophil peroxidase activity expressed as Vmax was determined in rat (in vivo); format: functional
Rattus norvegicus [11] = test: Percent protection of bone mineral density in the distal femur of OVX rat at a dose of 0.01 mg/kg/day; format: functional
In short: (§3)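 OVX Sprague–Dawley rats (6-month old, or 75-day old in one case) were dosed orally each day for 35 days, starting 4 days after ovariectomy. Digitized X-rays of the right distal femoral metaphysis gave BMD. % protection = (test − OVX)/(sham − OVX) × 100, reported ±SE.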

Rattus norvegicus [12] = test: Percent protection of bone mineral density in the distal femur of OVX rat at a dose of 0.1 mg/kg/day; format: functional; in short: as §3
Rattus norvegicus [13] = test: Percent protection of bone mineral density in the distal femur of OVX rat at a dose of 1 mg/kg/day; format: functional; in short: as §3
Rattus norvegicus [14] = test: Percent protection of bone mineral density in the distal femur of OVX rat at a dose of 10 mg/kg/day; format: functional; in short: as §3
Rattus norvegicus [15] = test: Percent decrease in serum cholesterol relative to OVX control at 0.1 mg/kg in rats; format: functional; in short: as §1
Rattus norvegicus [16] = test: Percent decrease in serum cholesterol relative to OVX control at 1.0 mg/kg in rats; format: functional; in short: as §1
Rattus norvegicus [17] = test: Percent decrease in serum cholesterol relative to OVX control at 10 mg/kg in rats; format: functional; in short: as §1
Rattus norvegicus [18] = test: Percent protection of bone mineral density in the distal femur of 75-days old OVX rat at a dose of 0.01 mg/kg/day; format: functional; in short: as §3
Rattus norvegicus [19] = test: Percent protection of bone mineral density in the distal femur of 75-days old OVX rat at a dose of 0.1 mg/kg/day; format: functional; in short: as §3
Rattus norvegicus [20] = test: Percent protection of bone mineral density in the distal femur of 75-days old OVX rat at a dose of 10 mg/kg/day; format: functional; in short: as §3
Estrogen receptor [21] = molecular target: T1, Estrogen receptor; test: In vitro relative binding affinity by competition with [3H]17-beta-estradiol for estrogen receptor in MCF-7 cell lysate; Not active at the doses tested; format: cell-based
In short: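 Human MCF-7 cell lysate (0.5–1.0 mg/mL total protein) incubated 18 h at 4 °C with 0.5 nM [3H]17β-estradiol and serial dilutions of test compound. Unbound radioligand removed with dextran/charcoal and centrifugation; bound label in the supernatant counted by scintillation. RBA = IC50(17β-estradiol)/IC50(test compound) × 100.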

| IC50 (Estrogen receptor [9]) [nM] | Compound | ED50 (Rattus norvegicus [1]) [mg/kg] | Decrease (Rattus norvegicus [2]) [%] | Decrease (Rattus norvegicus [3]) [%] | Decrease (Rattus norvegicus [4]) [%] | minimal effective dose (Rattus norvegicus [5]) [mg/kg] | minimal effective dose (Rattus norvegicus [6]) [mg/kg] | Increase (Rattus norvegicus [8]) [%] | Protection (Rattus norvegicus [12]) [%] | Protection (Rattus norvegicus [13]) [%] | further results |
| --- | --- | --- | --- | --- | --- | --- | --- | --- | --- | --- | --- |
| 100 | CCSCc1ccc(-c2sc3cc(O)ccc3c2C(=O)c2ccc(OCCN3CCCCC3)cc2)cc1 | 2.5 | 21.7 | 40.1 | 63 | 1 | 1 | 30.5 | – | – | Eosinophil peroxidase activity (Vmax) (Rattus norvegicus [7]): 36.9 |
| – | C[C@]12CC[C@@H]3c4ccc(O)cc4CC[C@H]3[C@@H]1CC[C@@H]2O [ESTRADIOL] | – | – | – | – | – | – | – | – | – | IC50 (MCF7): Not Active |
| – | Cl.O=C(c1ccc(OCCN2CCCCC2)cc1)c1c(-c2ccc(Cl)cc2)sc2ccccc12 | – | – | – | – | – | – | – | – | – | IC50 (MCF7): Not Active |
| 5 | CCc1ccc(-c2sc3cc(O)ccc3c2C(=O)c2ccc(OCCN3CCCCC3)cc2)cc1 | 4.3 | 3.3 | 37.2 | 57.4 | 1 | 10 | 29.7 | – | – | Increase (Rattus norvegicus [10]): 39.9 Vmax |
| 0.3 | O=C(c1ccc(OCCN2CCCCC2)cc1)c1c(-c2ccc(O)c(F)c2)sc2cc(O)ccc12 | 0.4 | 45.9 | 59.2 | 55.3 | > 10 | 0.1 | 34.3 | 34.1 | 68 | Protection (Rattus norvegicus [11]): 34.5%; Protection (Rattus norvegicus [14]): 69.8% |
| 35 | Cl.O=C(c1ccc(OCCN2CCCCC2)cc1)c1c(-c2ccc(O)cc2)sc2ccccc12 | < 0.1 | 70.7 | 69.9 | 67.4 | > 10 | 0.1 | 39.2 | – | 41.8 | Protection (Rattus norvegicus [18]): -1.3%; Protection (Rattus norvegicus [19]): -4%; Protection (Rattus norvegicus [20]): 26.7% |
| – | O=C(c1ccc(OCCN2CCCCC2)cc1)c1c(-c2ccc(O)cc2)sc2cc(O)ccc12 [RALOXIFENE] | 0.2 | 44.9 | 66.7 | 74 | > 10 | 0.1 | 23.5 | 50 | 57.7 | Protection (Rattus norvegicus [11]): 9.6%; Protection (Rattus norvegicus [14]): 53.8% |
| 30 | CC(C)c1ccc(-c2sc3cc(O)ccc3c2C(=O)c2ccc(OCCN3CCCCC3)cc2)cc1 | 3.6 | -24.1 | 47.1 | 48.5 | 1 | 0.1 | 24.9 | – | – | Increase (Rattus norvegicus [10]): 33.3 Vmax |
| 100 | Cc1cc(-c2sc3cc(O)ccc3c2C(=O)c2ccc(OCCN3CCCCC3)cc2)cc(C)c1O | 1.8 | 23.1 | 40.2 | 69.1 | 1 | 1 | 33.8 | – | – | Eosinophil peroxidase activity (Vmax) (Rattus norvegicus [7]): 40.8 |
| – | O=C(c1ccc(OCCN2CCCCC2)cc1)c1c2ccc(O)cc2sc1[C@H]1CC[C@H](O)CC1 | 1 | – | – | 60.4 | > 10 | 0.1 | 46.7 | 17 | 61.3 | Decrease (Rattus norvegicus [15]): 48.7%; Decrease (Rattus norvegicus [16]): 41.1%; Protection (Rattus norvegicus [14]): 67.4% |
| 3.2 | O=C(c1ccc(OCCN2CCCCC2)cc1)c1c(-c2cccc(O)c2)sc2cc(O)ccc12 | 0.8 | – | – | – | > 10 | > 10 | – | -30.9 | 79.7 | Protection (Rattus norvegicus [14]): 44.2% |
| – | COC(=O)c1ccc2c(C(=O)c3ccc(OCCN4CCCCC4)cc3)c(-c3ccc(O)cc3)sc2c1.Cl | 2.8 | 13.8 | 42.8 | 61 | > 10 | 0.1 | 37.5 | -10 | 17 | Protection (Rattus norvegicus [14]): 43.9% |
| 1000 | O=C(c1ccc(OCCN2CCCCC2)cc1)c1c(-c2ccc(C(F)(F)F)cc2)sc2cc(O)ccc12 | 0.4 | – | – | – | 5 | 5 | – | – | – | Decrease (Rattus norvegicus [17]): 71.5% |
| 2 | O=C(c1ccc(OCCN2CCCCC2)cc1)c1c(-c2ccc(O)c3ccccc23)sc2cc(O)ccc12 | 1.2 | – | – | 59.9 | 0.1 | 0.1 | 59.6 | 42.3 | 82.5 | Decrease (Rattus norvegicus [15]): 31.6%; Decrease (Rattus norvegicus [16]): 54.7%; Eosinophil peroxidase activity (Vmax) (Rattus norvegicus [7]): 29.4; Protection (Rattus norvegicus [11]): 35.9% |
| – | O=C(O)c1ccc2c(C(=O)c3ccc(OCCN4CCCCC4)cc3)c(-c3ccc(O)cc3)sc2c1 | 9 | -16.4 | 12.5 | 53.3 | > 10 | 1 | 40.8 | – | – | relative binding affinity (RBA) (Estrogen receptor [21]): inactive; IC50 (MCF7): Not Active |
| 300 | Cc1ccc2c(C(=O)c3ccc(OCCN4CCCCC4)cc3)c(-c3ccc(O)cc3)sc2c1.Cl | > 10 | 16.9 | 33.9 | 21.6 | > 10 | 1 | 23.9 | – | – | relative binding affinity (RBA) (Estrogen receptor [21]): inactive |

| Compound | IC50 (Estrogen receptor [9]) [nM] | ED50 (Rattus norvegicus [1]) [mg/kg] | Decrease (Rattus norvegicus [2]) [%] | Decrease (Rattus norvegicus [3]) [%] | Decrease (Rattus norvegicus [4]) [%] | minimal effective dose (Rattus norvegicus [5]) [mg/kg] | minimal effective dose (Rattus norvegicus [6]) [mg/kg] | Increase (Rattus norvegicus [8]) [%] | Protection (Rattus norvegicus [12]) [%] | Protection (Rattus norvegicus [13]) [%] | further results |
| --- | --- | --- | --- | --- | --- | --- | --- | --- | --- | --- | --- |
| O=C(c1ccc(OCCN2CCCCC2)cc1)c1c(-c2ccc(-c3ccccc3)cc2)sc2cc(O)ccc12 | 100 | 2.4 | 12.9 | 37 | 68.5 | 1 | 0.1 | 50.3 | – | – | Eosinophil peroxidase activity (Vmax) (Rattus norvegicus [7]): 25.4 |
| O=C(c1ccc(OCCN2CCCCC2)cc1)c1c(Cc2ccc(O)cc2)sc2cc(O)ccc12 | 5 | 4 | – | – | – | > 10 | 5 | 36.9 | – | – | Decrease (Rattus norvegicus [15]): -17.6%; Decrease (Rattus norvegicus [16]): 41.7%; Decrease (Rattus norvegicus [17]): 54% |
